From ChEMBL document CHEMBL3797143, “Novel S1P1 receptor agonists - Part 5: From amino-to alkoxy-pyridines” (Eur J Med Chem, 2016)
Activity calls are given as the source filed them. No cut-off for these calls is given here.

What was measured:
[1] = target: Sphingosine 1-phosphate receptor 1 (Homo sapiens, UniProt P21453); assay: Agonist activity at human recombinant S1PR1 expressed in CHO cell membranes incubated for 30 mins by [35S]GTPgammaS binding assay in presence of GDP; format: functional
Outline: (§1)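 Membranes from CHO cells expressing recombinant human S1P1 or S1P3. Compounds were preincubated with membranes for 30 min at room temperature. Reaction stopped by filtration, membrane-bound 35S-GTPγS counted. Geometric mean of ≥3 independent runs.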

[2] = target: Sphingosine 1-phosphate receptor 3 (Homo sapiens, UniProt Q99500); assay: Agonist activity at human recombinant S1PR3 expressed in CHO cell membranes incubated for 30 mins by [35S]GTPgammaS binding assay in presence of GDP; format: functional; outline: as §1
[3] = test system: Rattus norvegicus; assay: Time duration of maximum lymphocyte count reduction in Wistar rat at 10 mg/kg administered via oral gavage; format: functional
Outline: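 Duration of action is the latest sampling time at which maximal lymphocyte-count reduction was still seen. Male Wistar rats received 10 mg/kg orally, and blood lymphocytes were counted before dosing and at 3, 6 and 24 h (later times in some cases). Mean of 6-8 animals.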

[4] = test system: Rattus norvegicus; assay: Decrease in peripheral blood lymphocyte count in Wistar rat at 10 mg/kg administered via oral gavage measured after 3 hrs; format: functional; design: scale not given: the % may be the effect or the level left
Outline: (§2)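 Male Wistar rats (RccHan:WIST) were given 10 mg/kg orally by gavage in vehicle containing 5% DMSO. Blood drawn by sublingual vein puncture under isoflurane before dosing and at the listed times after dosing. Lymphocytes counted on a haematology analyser. Results are % change from baseline, mean of 6-8 animals.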

[5] = test system: Rattus norvegicus; assay: Decrease in peripheral blood lymphocyte count in Wistar rat at 10 mg/kg administered via oral gavage measured after 6 hrs; format: functional; design: scale not given: the % may be the effect or the level left; outline: as §2
[6] = test system: Rattus norvegicus; assay: Decrease in peripheral blood lymphocyte count in Wistar rat at 10 mg/kg administered via oral gavage measured after 24 hrs; format: functional; design: scale not given: the % may be the effect or the level left; outline: as §2
[7] = test system: Rattus norvegicus; assay: Decrease in peripheral blood lymphocyte count in Wistar rat at 10 mg/kg administered via oral gavage measured after 72 hrs; format: functional; outline: as §2
[8] = Half life in Wistar rat at 10 mg/kg administered via oral gavage by LC-MS/MS analysis; format: ADME, organism-based; conditions: in vivo
Outline: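 Oral half-life was calculated from plasma concentrations measured in the lymphocyte-count study, in which male Wistar rats received 10 mg/kg orally. Plasma was prepared from EDTA blood by centrifugation at 3000 g for 10 min at 4 °C.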

[9] = Phototoxicity in Balb/c mouse 3T3 clone A31 cells assessed as AUC of UV spectra between 310 and 350 nm normalized to compound concentration at 0.05 to 100 uM preincubated for 1 hr followed by UVA irradiation measured after 24 hrs by neutral red uptake assay relative to control; format: functional
[10] = Phototoxicity in Balb/c mouse 3T3 clone A31 cells assessed as inhibition of cell viability measured as photo irritancy factor at 0.05 to 100 uM preincubated for 1 hr followed by UVA irradiation measured after 24 hrs by neutral red uptake assay relative to control; format: functional
[11] = Plasma concentration in Wistar rat at 10 mg/kg administered via oral gavage measured after 3 hrs by LC-MS/MS analysis; format: ADME, organism-based
Outline: (§3)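 Male Wistar rats received 10 mg/kg orally by gavage. Blood was drawn at the listed times into EDTA tubes, and plasma was prepared by centrifugation at 3000 g for 10 min at 4 °C. Limit of quantification 3 nM.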

[12] = Plasma concentration in Wistar rat at 10 mg/kg administered via oral gavage measured after 6 hrs by LC-MS/MS analysis; format: ADME, organism-based; outline: as §3
[13] = Plasma concentration in Wistar rat at 10 mg/kg administered via oral gavage measured after 24 hrs by LC-MS/MS analysis; format: ADME, organism-based; outline: as §3
[14] = Plasma concentration in Wistar rat at 10 mg/kg administered via oral gavage measured after 72 hrs by LC-MS/MS analysis; format: ADME, organism-based; outline: as §3
[15] = test system: Rattus norvegicus; assay: Decrease in peripheral blood lymphocyte count in Wistar rat at 10 mg/kg administered via oral gavage measured after 96 hrs; format: functional; design: scale not given: the % may be the effect or the level left; outline: as §2
[16] = test system: Rattus norvegicus; assay: Decrease in peripheral blood lymphocyte count in Wistar rat at 10 mg/kg administered via oral gavage measured after 144 hrs; format: functional; design: scale not given: the % may be the effect or the level left; outline: as §2

Sequence of Sphingosine 1-phosphate receptor 1 (P21453 whole entry): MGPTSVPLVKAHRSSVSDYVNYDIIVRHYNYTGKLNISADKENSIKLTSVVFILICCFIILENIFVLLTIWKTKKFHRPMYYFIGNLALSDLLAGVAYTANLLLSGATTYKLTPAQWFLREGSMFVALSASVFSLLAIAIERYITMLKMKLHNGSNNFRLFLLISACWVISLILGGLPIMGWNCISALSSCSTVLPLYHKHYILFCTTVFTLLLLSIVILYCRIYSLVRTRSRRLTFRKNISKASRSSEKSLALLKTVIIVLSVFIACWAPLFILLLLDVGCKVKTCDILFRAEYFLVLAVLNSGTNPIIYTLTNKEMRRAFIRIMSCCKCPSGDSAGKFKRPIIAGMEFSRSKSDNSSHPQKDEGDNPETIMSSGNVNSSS
Sequence of Sphingosine 1-phosphate receptor 3 (Q99500 whole entry): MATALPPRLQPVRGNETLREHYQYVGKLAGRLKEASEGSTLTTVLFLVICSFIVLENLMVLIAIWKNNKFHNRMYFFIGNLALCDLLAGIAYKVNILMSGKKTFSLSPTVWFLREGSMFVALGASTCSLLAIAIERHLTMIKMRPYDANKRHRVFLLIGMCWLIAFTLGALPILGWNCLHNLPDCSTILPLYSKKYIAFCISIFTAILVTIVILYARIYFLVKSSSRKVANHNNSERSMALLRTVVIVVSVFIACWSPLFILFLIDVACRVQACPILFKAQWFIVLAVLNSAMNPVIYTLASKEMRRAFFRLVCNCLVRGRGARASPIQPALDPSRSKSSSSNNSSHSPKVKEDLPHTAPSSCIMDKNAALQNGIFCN

Compound	EC50 [1]	EC50 [2]	half-life [8]	concentration at 3 h [11]	concentration at 6 h [12]	concentration at 24 h [13]	concentration at 72 h [14]	Time [3]	Activity [4]	Activity [5]	Activity [6]	Activity [7]	Ratio [9]	Ratio [10]	Activity [15]	Activity [16]
CCc1cc(-c2noc(-c3cc(OC)nc(-c4ccccc4)c3)n2)cc(C)c1OC[C@@H](O)CNC(=O)CO	28 nM	1600 nM														
CCc1cc(-c2noc(-c3cc(OC4CCCC4)cc(C)n3)n2)cc(C)c1OC[C@@H](O)CNC(=O)CO	11 nM	1400 nM	< 3 h	1560 nM	510 nM	< 9 nM		<3 h	50%	36%	-33%		0	1.3		
CCc1cc(-c2nc(-c3cc(C)c(OC[C@@H](O)CO)c(CC)c3)no2)cnc1CC(C)C														1.6		
CCc1cc(-c2noc(-c3cnc(OC)c(C4CCCC4)c3)n2)cc(C)c1OC[C@@H](O)CNC(=O)CO	1.5 nM	17 nM														
CCc1cc(-c2nc(-c3cc(C)c(CCC(=O)NCCO)c(CC)c3)no2)cnc1N(C)C(C)C														>200		
CCc1cc(-c2noc(-c3cc(C4CCCC4)cc(OC)n3)n2)cc(C)c1OC[C@@H](O)CNC(=O)CO	4.5 nM	1500 nM	5 h	1790 nM	1300 nM	100 nM		6 h	63%	75%	-2%		0.09	2.1		
CCc1cc(-c2noc(-c3cc(C)nc(C(CC)CC)c3)n2)cc(C)c1OC[C@@H](O)CNC(=O)CO														1.7		
CCc1cc(-c2noc(-c3cc(OC)nc(C4CCCCC4)c3)n2)cc(C)c1OC[C@@H](O)CNC(=O)CO	7.3 nM	690 nM						24 h	58%	58%	72%				33%	
CCc1cc(-c2noc(-c3cc(C)nc(N(CC)CC)c3)n2)cc(C)c1OC[C@@H](O)CNC(=O)CO								72 h			70%	62%				
CCc1cc(-c2noc(-c3cnc(C)c(OC4CCCC4)c3)n2)cc(C)c1OC[C@@H](O)CNC(=O)CO	21 nM	38 nM														
CCc1cc(-c2nnc(-c3cc(C)nc(CC(C)C)c3)o2)cc(C)c1OC[C@@H](O)CNC(=O)CO														1.1		
CCc1cc(-c2noc(-c3cc(OC)cc(CC(C)C)n3)n2)cc(C)c1OC[C@@H](O)CNC(=O)CO	1.5 nM	1400 nM						6 h	58%	66%	23%					
CCc1cc(-c2nnc(-c3cc(C)nc(N(CC)CC)c3)o2)cc(C)c1OC[C@@H](O)CNC(=O)CO														>200		

Second part, led by results:

EC50 [1]	EC50 [2]	half-life [8]	concentration at 3 h [11]	concentration at 6 h [12]	concentration at 24 h [13]	concentration at 72 h [14]	Compound	Time [3]	Activity [4]	Activity [5]	Activity [6]	Activity [7]	Ratio [9]	Ratio [10]	Activity [15]	Activity [16]
0.3 nM	22 nM						CCc1cc(-c2noc(-c3cc(OC)nc(C4CCC4)c3)n2)cc(C)c1OC[C@@H](O)CNC(=O)CO	24 h	56%	61%	61%	Active				
0.6 nM	210 nM	4 h	2520 nM	2020 nM	71 nM		CCc1cc(-c2noc(-c3cc(OC)c(C4CCCC4)cn3)n2)cc(C)c1OC[C@@H](O)CNC(=O)CO	6 h	79%	86%	60%		0.02	2.1		
1.4 nM	920 nM	6 h	690 nM	500 nM	61 nM		CCc1cc(-c2noc(-c3ccc(C4CCCC4)c(OC)n3)n2)cc(C)c1OC[C@@H](O)CNC(=O)CO	6 h	70%	78%	23%		0.17	6.5		
1 nM	190 nM	13 h	2200 nM	2040 nM	790 nM	67 nM	CCc1cc(-c2noc(-c3cc(C)nc(OC4CCCC4)c3)n2)cc(C)c1OC[C@@H](O)CNC(=O)CO	24 h	69%	66%	74%	43%	0.12	7.5		
0.2 nM	95 nM						CCc1cc(-c2noc(-c3cc(C)nc(OC(C)C)c3)n2)cc(C)c1OC[C@@H](O)CNC(=O)CO	96 h	66%	67%	74%				70%	28%
0.3 nM	71 nM	11 h	2390 nM	2950 nM	970 nM		CCc1cc(-c2noc(-c3cnc(C4CCCC4)c(OC)c3)n2)cc(C)c1OC[C@@H](O)CNC(=O)CO	24 h	73%	82%	84%		0.15	7.6		
1 nM	930 nM	4 h	1610 nM	890 nM	39 nM		CCc1cc(-c2noc(-c3cc(C)cc(OC4CCCC4)n3)n2)cc(C)c1OC[C@@H](O)CNC(=O)CO	6 h	51%	58%	-18%		0.1	2		
0.3 nM	110 nM						CCc1cc(-c2noc(-c3cc(C)nc(OC4CCC4)c3)n2)cc(C)c1OC[C@@H](O)CNC(=O)CO	96 h	66%	62%	72%				62%	21%
1.1 nM	55 nM						CCc1cc(-c2nc(-c3cc(C)c(OC[C@@H](O)CNC(=O)CO)c(CC)c3)no2)cc(OC2CCC2)n1	168 h	72%	75%	79%					
1.1 nM	180 nM	4 h	410 nM	240 nM	12 nM		CCc1cc(-c2noc(-c3cc(C(CC)CC)cc(OC)n3)n2)cc(C)c1OC[C@@H](O)CNC(=O)CO	<3 h	57%	50%	-10%					
0.7 nM	140 nM	16 h	1140 nM	960 nM	510 nM		CCc1cc(-c2noc(-c3cnc(OC4CCCC4)c(C)c3)n2)cc(C)c1OC[C@@H](O)CNC(=O)CO	24 h	76%	85%	85%		0.02	1.4		
0.7 nM	800 nM						CCc1cc(-c2noc(-c3cc(OC)cc(C4CCCC4)n3)n2)cc(C)c1OC[C@@H](O)CNC(=O)CO	6 h	58%	61%	30%		0	2.4		
1.2 nM	520 nM						CCc1cc(-c2noc(-c3cc(OC)cc(C(CC)CC)n3)n2)cc(C)c1OC[C@@H](O)CNC(=O)CO									
1.1 nM	50 nM						CCc1cc(-c2nc(-c3cc(C)c(OC[C@@H](O)CNC(=O)CO)c(CC)c3)no2)cc(OC2CCCC2)n1	24 h	64%	71%	76%				Active	
